Data on 7 compounds can be found in ChEMBL document CHEMBL1155974, “The nucleoside analogue D-carba T blocks HIV-1 reverse transcription” (J Med Chem, 2009).

Calls of active or inactive are those of the source. The rule behind the calls is not given here. Bounds are passed on as bounds.

Series [1] in a line: Inhibition of HIV1 reverse transcriptase SSGR/T215Y mutant-mediated viral DNA synthesis in human HOS cells assessed as luciferase activity treated 3 hrs before infection measured after 48 hrs by luminescence assay. Type of series: cell-based. The note with it: Human immunodeficiency virus 1, HOS. In outline: (§1)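 Single-cycle infection with a VSV-G-pseudotyped, Env-deleted HIV-1 luciferase vector carrying wt or NRTI-resistant RT, made by calcium phosphate transfection of 293 cells, harvested at 48 h and diluted 1:5. HOS or HSV-TK-expressing HOS 313 cells were seeded at 4000/well, pretreated with compound for 3 h, then infected for 48 h. Luciferase was normalized to untreated infection of the same RT variant. IC50 came from a four-parameter sigmoidal fit.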

Series [2] is described as follows: Inhibition of HIV1 reverse transcriptase M41L/D67N/K70R/T215Y/K219Q mutant-mediated viral DNA synthesis in human HOS cells assessed as luciferase activity treated 3 hrs before infection measured after 48 hrs by luminescence assay. Type of series: cell-based. The note with it: Human immunodeficiency virus 1, HOS. The essentials: as §1
Series [3] has as its target Human immunodeficiency virus type 1 reverse transcriptase (Human immunodeficiency virus 1) (UniProt Q72547). In words: Inhibition of HIV1 reverse transcriptase-mediated viral DNA synthesis at 10 uM by PAGE.
Series [4] relates to TZM. Briefly: Cytotoxicity against human TZM cells at 5% (w/v) after 48 hrs by XTT assay. The format is cell-based. The essentials:
(§2)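 Cells (TZM, GHOST, HuT-CCR5) incubated 48 h with five dilutions of compound; XTT substrate then added for a further 4–5 h, and viability read from conversion of the dye by live cells. Hydroxypropyl-β-cyclodextrin served as positive control for killing.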
Background: Formazan colour is commonly taken as a measure of viable cells.

The nature of series [5]: Cytotoxicity against human GHOST cells at 5% (w/v) after 48 hrs by XTT assay. The format is cell-based. In outline:
as §2

The nature of series [6]: Cytotoxicity against human Hut/CCR5 cells at 5% (w/v) after 48 hrs by XTT assay. Type of series: cell-based. The note with it: hut/ccr5, 48 h. The essentials: as §2
Series [7] has as its target Human immunodeficiency virus type 1 reverse transcriptase (Human immunodeficiency virus 1) (UniProt Q72547). In words: Inhibition of HIV1 reverse transcriptase-mediated viral DNA synthesis at 5 uM using TA template by PAGE in presence of thymidine triphosphate. The essentials: (§3)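 Competition primer-extension: labeled primer on DNA or RNA template of identical sequence (RNA reactions supplemented with RNase inhibitor), HIV-1 RT (1.0 µg), 10.0 µM each dATP/dCTP/dGTP. TTP:analog triphosphate at 1:5 or 1:1, totalling 10.0 µM; 37°, timed intervals, EDTA stop, 15% sequencing gel to score pausing.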

For series [8] the target is unchanged. Briefly: Inhibition of HIV1 reverse transcriptase-mediated viral DNA synthesis at 5 uM using UA template by PAGE in presence of thymidine triphosphate. The essentials: as §3
In series [9] the test system is TZM. In words: Cytotoxicity against human TZM cells up to 10 uM after 48 hrs by XTT assay.
Series [10] in a line: Cytotoxicity against human GHOST cells up to 10 uM after 48 hrs by XTT assay.
Series [11] can be described thus: Cytotoxicity against human Hut/CCR5 cells up to 10 uM after 48 hrs by XTT assay. The note with it: hut/ccr5, 48 h.
Series [12] has as its target Human immunodeficiency virus type 1 reverse transcriptase (Human immunodeficiency virus 1) (UniProt Q72547). Briefly: Ratio of IC50 for inhibition of HIV1 wild type reverse transcriptase-mediated viral DNA synthesis in human HOS cells to IC50 for inhibition of HIV1 wild type reverse transcriptase-mediated viral DNA synthesis in human HOS-313 cells expressing HSV thymidine kinase. The format is cell-based. The essentials:
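VSV-G-pseudotyped single-round HIV-1 luciferase vector (wt RT) made in 293 cells. HOS or HSV-TK-expressing HOS 313 cells, 4000/well, were pretreated 3 h with compound, infected 48 h, and luminescence read. Activity was normalized to untreated infections, and IC50 was taken from a four-parameter sigmoidal fit in each line.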

Series [13] is described as follows: Inhibition of HIV1 reverse transcriptase M41L/D67N/K70R/T215Y/K219Q mutant-mediated viral DNA synthesis in human HOS-313 cells expressing HSV thymidine kinase assessed as luciferase activity treated 3 hrs before infection measured after 48 hrs by luminescence assay. The note with it: Human immunodeficiency virus 1, HOS-313. The format is cell-based. The essentials:
as §1

A short description of series [14]: Inhibition of HIV1 reverse transcriptase SSGR/T215Y mutant-mediated viral DNA synthesis in human HOS-313 cells expressing HSV thymidine kinase assessed as luciferase activity treated 3 hrs before infection measured after 48 hrs by luminescence assay. Type of series: cell-based. The note with it: Human immunodeficiency virus 1, HOS-313. In outline: as §1
The subject of a further series is HIV-1 M:B_Lai. Briefly: Antiviral activity against HIV1 LAI infected in human TZM cells assessed as inhibition of viral replication. The format is functional, organism-based. The note with it: Human immunodeficiency virus 1, LAI. In outline:
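Single-cycle inhibition assay in TZM (HeLa-derived indicator) cells infected with replication-competent wild-type HIV-1 LAI across a range of compound concentrations; IC50 reported.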

With `Cc1cn([C@H]2C[C@H](N=[N+]=[N-])[C@@H](CO)O2)c(=O)[nH]c1=O` [ZIDOVUDINE], the IC50 (in general, the concentration that gives 50% inhibition) in series [1] amounted to 39.6 nM; in series [2], 20.1 nM.
Consider `Cc1cn([C@H]2CC[C@@H](COP(=O)(O)OP(=O)(O)OP(=O)(O)O)O2)c(=O)[nH]c1=O`, for which the inhibition entry in series [3] is “Active”.
On to `CC(O)COC[C@H]1O[C@@H]2O[C@H]3[C@H](O)[C@@H](O)[C@@H](O[C@H]4[C@H](O)[C@@H](O)[C@@H](O[C@H]5[C@H](O)[C@@H](O)[C@@H](O[C@H]6[C@H](O)[C@@H](O)[C@@H](O[C@H]7[C@H](O)[C@@H](O)[C@@H](O[C@H]8[C@H](O)[C@@H](O)[C@@H](O[C@H]1[C@H](O)[C@H]2O)O[C@@H]8COCC(C)O)O[C@@H]7COCC(C)O)O[C@@H]6COCC(C)O)O[C@@H]5COCC(C)O)O[C@@H]4COCC(C)O)O[C@@H]3COCC(C)O` (stereo partly drawn) [2-HYDROXYPROPYL-BETA-CYCLODEXTRIN], for which the Activity (in the series on TZM [4]; in [5]; in series [6]) was greater than 50% each time.
For the compound `Cc1cn([C@@H]2C[C@H](COP(=O)(O)OP(=O)(O)OP(=O)(O)O)[C@@H](O)C2)c(=O)[nH]c1=O`, the inhibition result in [7] is “inactive”. Besides, the inhibition entry in series [3] and in [8] was “Active” throughout.
Consider `Cc1cn([C@H]2C[C@H](O)[C@@H](COP(=O)(O)OP(=O)(O)OP(=O)(O)O)O2)c(=O)[nH]c1=O`, for which the inhibition entry in series [3] was “inactive”.
On to `Cc1cccc2c1OP(=O)(OC[C@H]1C[C@@H](n3cc(C)c(=O)[nH]c3=O)C[C@@H]1O)OC2` (some centres not stated), for which the Activity entry (in the series on TZM [9]; in [10]; in series [11]) was “Non-toxic” in each case.
`Cc1cn([C@@H]2C[C@H](CO)[C@@H](O)C2)c(=O)[nH]c1=O`: the Activity entry (in the series with TZM [9]; in [10]; in series [11]) was “Non-toxic” in each case. Further, the Ratio IC50 in series [12] came to 4. Also, the IC50 stood at 4600 nM in series [1]; 870 nM in series [13]; 1000 nM in series [14]; 50 nM with HIV-1 M:B_Lai; 1300 nM in series [2].
